Consider 1 compound from ChEMBL document CHEMBL1649230, “Aryl rhodanines specifically inhibit staphylococcal and enterococcal biofilm formation” (Antimicrob Agents Chemother, 2009).

Converted amounts (≈) assume the structure as drawn.

The experiment concerns Staphylococcus aureus. In words: Antimicrobial activity against Staphylococcus aureus ATCC 35556 by M7-A7 method. It is filed as functional. The essentials: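 Planktonic MIC by CLSI M7-A7 broth microdilution. Twofold compound dilutions made in DMSO at 50× final concentration and added to plates before inoculation; 2% DMSO final.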

`O=C(N[C@H](CO)[C@H](O)c1ccc([N+](=O)[O-])cc1)C(Cl)Cl` [CHLORAMPHENICOL] displayed an MIC of 1 µg/mL (≈ 3.09 µM).

As a reminder, the MIC is the smallest concentration in the dilution series that meets the test's criterion for growth inhibition. A lower MIC goes with inhibition by little substance.
